Among the data in ChEMBL document CHEMBL1145425, “Antitumor agents 259. Design, syntheses, and structure-activity relationship study of desmosdumotin C analogs” (2007) are EC50 values, retold here.

Values after ≈ are worked out from the molar mass of the structure shown. Where only a bound is given, the exact number is not on record here.

Common to all, as to format: functional
The subject of experiment [1] is HUVEC. Briefly: Antiangiogenesis activity against HUVEC. Conditions: Homo sapiens, read-out: ED50 (the source's name). A digest of the protocol:
(§1)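 HUVEC seeded at 1.5×10^3 per well in EGM-2; after 24 h (day zero) compound added in EGM-2 at 2× the desired concentration. Day-zero plate stained with crystal violet. Remaining plates kept 72 h at 37 °C, then stained with 0.5% crystal violet in 20% MeOH. Dye eluted with 1:1 EtOH:0.1 M sodium citrate and read at 540 nm. Run per the NCI Angiogenesis Resource Center protocol.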

Another experiment concerns PC-3. Briefly: Cytotoxicity against human PC3 cells. Conditions: read-out: ED50 (the source's name). In short, it runs like this: (§2)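 Sulforhodamine B growth assay. Lines kept in RPMI-1640 with 25 mM HEPES, 0.25% sodium bicarbonate, 10% FBS and kanamycin. Trypsinized cells seeded at 1500–7500 per well, with compound added from DMSO-diluted stock. After 3 days, attached cells fixed with cold 50% TCA, stained with 0.4% SRB, dye solubilized, absorbance read at 562 nm. ED50 is 50% growth reduction, averaged over at least three independent determinations.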

The next experiment deals with A-431. Briefly: Cytotoxicity against human A431 cells. Conditions: read-out: ED50 (the source's name). A digest of the protocol:
as §2

The subject of another experiment is HCT-8. Briefly: Cytotoxicity against human HCT8 cells. Conditions: read-out: ED50 (the source's name). In short, it runs like this:
as §2

For the next experiment, the system named is 1A9. Briefly: Cytotoxicity against human 1A9 cells. Conditions: read-out: ED50 (the source's name). A digest of the protocol:
as §2

In experiment [2] the test system is HUVEC. The experiment in a line: Cytotoxicity against HUVEC. Conditions: Homo sapiens, read-out: ED50 (the source's name). In short, it runs like this:
as §1

Experiment [3] concerns KB. The experiment in a line: Cytotoxicity against human KB cells. Conditions: read-out: ED50 (the source's name). In short, it runs like this: as §2
A further experiment deals with A549. Briefly: Cytotoxicity against human A549 cells. Conditions: read-out: ED50 (the source's name). A digest of the protocol: as §2
The subject of experiment [4] is KB. Briefly: Cytotoxicity against human vincristine-resistant KB cells. Conditions: read-out: ED50 (the source's name). In short, it runs like this:
as §2

On to `COC1=C(C)C(=O)/C(=C(O)/C=C/c2cccs2)C(=O)C1(C)C`, for which the EC50 with HUVEC [1] is below 4 µg/mL; in the experiment on PC-3, 18.2 µg/mL (≈ 57.2 µM); in the experiment on A-431 it was 10.8 µg/mL (≈ 33.9 µM); in the experiment on HCT-8, 8.6 µg/mL (≈ 27 µM); in the experiment on 1A9 it was 4 µg/mL (≈ 12.6 µM); in the experiment on HUVEC [2] it was 2.5 µg/mL (≈ 7.85 µM). The EC50 came out at 5.5 µg/mL (≈ 17.3 µM) in the experiment on KB [3], 4.5 µg/mL (≈ 14.1 µM) in the experiment on A549 and 3.4 µg/mL (≈ 10.7 µM) with KB [4].

Take `COC1=CC(O)=C(C(=O)/C=C/c2ccccc2)C(=O)C1(C)C`: the EC50 was 14.2 µg/mL (≈ 47.6 µM) in the experiment with PC-3; 7 µg/mL (≈ 23.5 µM) in the experiment on A-431; 3.3 µg/mL (≈ 11.1 µM) with HCT-8; 3.6 µg/mL (≈ 12.1 µM) in the experiment on 1A9; above 20 µg/mL with HUVEC [2]; 4.1 µg/mL (≈ 13.7 µM) in the experiment on KB [3]. In addition, the values for the EC50 in the experiment with A549 and in the experiment with KB [4] were above 5 µg/mL and 2.9 µg/mL (≈ 9.72 µM), respectively.

Regarding `CCC1=C(OC)C(CC)(CC)C(=O)C(C(=O)/C=C/c2ccccc2)=C1O`, the EC50 was found to be 7.7 µg/mL (≈ 21.7 µM) with PC-3; 5.4 µg/mL (≈ 15.2 µM) in the experiment with A-431; 2.8 µg/mL (≈ 7.9 µM) in the experiment with HCT-8; 2.1 µg/mL (≈ 5.92 µM) in the experiment on 1A9; 2.8 µg/mL (≈ 7.9 µM) in the experiment on KB [3]; 3.4 µg/mL (≈ 9.59 µM) with A549. Besides, the EC50 in the experiment with KB [4] amounted to 1.2 µg/mL (≈ 3.39 µM).

As for `CCC1=C(OC)C(CC)(CC)C(=O)C(C(=O)/C=C/c2ccc(C)cc2)=C1O`, the EC50 in the experiment with PC-3 was found to be 15 µg/mL (≈ 40.7 µM); with A-431, 10.3 µg/mL (≈ 28 µM); in the experiment on HCT-8, 9.4 µg/mL (≈ 25.5 µM); in the experiment on 1A9 it was 4.3 µg/mL (≈ 11.7 µM); in the experiment on KB [3] it was 3 µg/mL (≈ 8.14 µM); in the experiment with A549, 4.6 µg/mL (≈ 12.5 µM). Moreover, the EC50 with KB [4] stood at 1 µg/mL (≈ 2.71 µM).

With `CCC1=C(OC)C(CC)(CC)C(=O)C(C(=O)/C=C/c2ccc(CC)cc2)=C1O`, the EC50 in the experiment with PC-3 turned out to be 15 µg/mL (≈ 39.2 µM); in the experiment on A-431 it was 9.8 µg/mL (≈ 25.6 µM); in the experiment on HCT-8 it was 8.5 µg/mL (≈ 22.2 µM); with 1A9, 3.8 µg/mL (≈ 9.93 µM); in the experiment on KB [3] it was 3.6 µg/mL (≈ 9.41 µM); in the experiment with A549, 3.8 µg/mL (≈ 9.93 µM). The EC50 in the experiment with KB [4] is 2.6 µg/mL (≈ 6.8 µM).

For the compound `CC1=C(O)C(C)(C)C(=O)C(C(=O)/C=C/c2ccccc2)=C1O`, the EC50 in the experiment on HUVEC [1] was below 4 µg/mL; in the experiment on PC-3, 17.8 µg/mL (≈ 59.7 µM); in the experiment on A-431, 14 µg/mL (≈ 46.9 µM); in the experiment with HCT-8 it was 15.8 µg/mL (≈ 53 µM); with 1A9, 8 µg/mL (≈ 26.8 µM); in the experiment with HUVEC [2], 2.1 µg/mL (≈ 7.04 µM). The figures for the EC50 with KB [3], in the experiment on A549 and with KB [4] were 10.5 µg/mL (≈ 35.2 µM), 9 µg/mL (≈ 30.2 µM) and 6.5 µg/mL (≈ 21.8 µM), respectively.

For the compound `COC1=C(C)C(=O)/C(=C(O)/C=C/c2nccs2)C(=O)C1(C)C`, the EC50 in the experiment with HUVEC [1] is below 4 µg/mL; in the experiment with PC-3 it was 10.8 µg/mL (≈ 33.8 µM); with A-431 it was 6 µg/mL (≈ 18.8 µM); in the experiment with HCT-8, 5.1 µg/mL (≈ 16 µM); in the experiment on 1A9 it was 3.5 µg/mL (≈ 11 µM); in the experiment with HUVEC [2], 1.6 µg/mL (≈ 5.01 µM). The EC50 in the experiment on KB [3] was found to be 4.3 µg/mL (≈ 13.5 µM); in the experiment on A549, 3.5 µg/mL (≈ 11 µM); in the experiment on KB [4], 3 µg/mL (≈ 9.39 µM).

Take `COC1=C(C)C(=O)/C(=C(O)/C=C/c2cccc(OC)c2)C(=O)C1(C)C`: the EC50 with HUVEC [1] is below 4 µg/mL; in the experiment with PC-3, 14.3 µg/mL (≈ 41.8 µM); with A-431 it was 4.5 µg/mL (≈ 13.1 µM); in the experiment with HCT-8 it was 2.9 µg/mL (≈ 8.47 µM); with 1A9 it was 2.9 µg/mL (≈ 8.47 µM); in the experiment with HUVEC [2], 1.6 µg/mL (≈ 4.67 µM). Moreover, the EC50 with KB [3] was found to be 3.3 µg/mL (≈ 9.64 µM); with A549 it was 2.8 µg/mL (≈ 8.18 µM); in the experiment on KB [4] it was 2.4 µg/mL (≈ 7.01 µM).

With `COC1=C(C)C(=O)/C(=C(O)/C=C/c2ccc(O)cc2)C(=O)C1(C)C`, the EC50 in the experiment on HUVEC [1] was below 4 µg/mL; in the experiment with PC-3 it was above 20 µg/mL; in the experiment with A-431, 14.9 µg/mL (≈ 45.4 µM); in the experiment with HCT-8, 14.8 µg/mL (≈ 45.1 µM); with 1A9, 2.9 µg/mL (≈ 8.83 µM); in the experiment with HUVEC [2], 4 µg/mL (≈ 12.2 µM). Also, the EC50 in the experiment with KB [3] turned out to be 3.8 µg/mL (≈ 11.6 µM); in the experiment on A549, 3.1 µg/mL (≈ 9.44 µM); with KB [4], 3.8 µg/mL (≈ 11.6 µM).

`CCc1ccc(/C=C/C(O)=C2/C(=O)C(C)=C(OC)C(C)(C)C2=O)cc1`: the EC50 was 15.1 µg/mL (≈ 44.4 µM) with PC-3; 12 µg/mL (≈ 35.3 µM) in the experiment with A-431; 10.5 µg/mL (≈ 30.8 µM) in the experiment on HCT-8; 5.3 µg/mL (≈ 15.6 µM) in the experiment with 1A9; 6.9 µg/mL (≈ 20.3 µM) with KB [3]; 6.1 µg/mL (≈ 17.9 µM) in the experiment on A549. Also, the EC50 in the experiment with KB [4] is 1.9 µg/mL (≈ 5.58 µM).

Consider `COC1=C(C)C(=O)/C(=C(O)/C=C/c2cccc3ccccc23)C(=O)C1(C)C`, for which the EC50 was below 4 µg/mL in the experiment with HUVEC [1]; 9 µg/mL (≈ 24.8 µM) with PC-3; 4.1 µg/mL (≈ 11.3 µM) with A-431; 2.3 µg/mL (≈ 6.35 µM) in the experiment with HCT-8; 1.8 µg/mL (≈ 4.97 µM) with HUVEC [2]; 2.8 µg/mL (≈ 7.73 µM) in the experiment with KB [3]. The figures for the EC50 in the experiment on A549 and with KB [4] were 3.6 µg/mL (≈ 9.93 µM) and 1.3 µg/mL (≈ 3.59 µM), respectively.

As for `COC1=C(C)C(O)=C(C(=O)/C=C/c2ccccc2)C(=O)C1(C)C` [DESMOSDUMOTIN C], the EC50 with HUVEC [1] is below 4 µg/mL; with PC-3, 11.1 µg/mL (≈ 35.5 µM); in the experiment on A-431, 5.1 µg/mL (≈ 16.3 µM); in the experiment with HCT-8, 3.7 µg/mL (≈ 11.8 µM); in the experiment with 1A9, 3.5 µg/mL (≈ 11.2 µM); with HUVEC [2] it was 2.1 µg/mL (≈ 6.72 µM). Further, the EC50 in the experiment with KB [3] came out at 4 µg/mL (≈ 12.8 µM); in the experiment on A549 it was 3.5 µg/mL (≈ 11.2 µM); in the experiment with KB [4] it was 3 µg/mL (≈ 9.6 µM).
